Laboratory results reported in ChEMBL document CHEMBL1157592, “Design, synthesis and antimicrobial properties of non-hemolytic cationic alpha-cyclopeptoids” (Bioorg Med Chem, 2010).
Values after ≈ are worked out from the molar mass of the structure shown. Active and inactive are the calls of the source. The rule behind the calls is not given here. Square brackets hold non-standard residues; d marks the D form. Peptide text beside a SMILES is read from it. Nphe = O=C(O)CNCc1ccccc1; Nlys = NCCCCNCC(=O)O

Assays:
[1] = system: Candida albicans; assay: Antimicrobial activity against Candida albicans ATCC 90029 after 48 hrs by broth microdilution method; type: functional; conditions: ATCC 90029, 48 h
Summary of the method: (§1)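 Fungi grown on Sabouraud agar at 30 °C for 48 h, suspended in PBS, turbidity read at 600 nm and adjusted in RPMI-1640. Twofold serial dilutions made in RPMI-1640, inoculum ~5 × 10⁴ cells/mL, incubated 30 °C for 48 h. MIC is the lowest concentration giving complete inhibition of visible growth, following NCCLS broth microdilution guidelines.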

[2] = system: Candida albicans; assay: Membrane permeabilizing effect in Candida albicans ATCC 90029 assessed as propidium iodide uptake at 250 uM after 30 to 240 mins by flow cytometry; type: functional, organism-based
Summary of the method: (§2)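 Candida subcultured on Sabouraud agar, diluted in RPMI-1640 to 1 × 10⁵ cells/mL and incubated with peptoid at 30 °C for various times. Propidium iodide (final 10 µg/mL) added, 4 min at 30 °C, then flow cytometry with ≥10,000 events. Read-out is % PI-positive cells, background (no peptoid) subtracted; triplicates, mean ± SD.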

[3] = system: Cryptococcus neoformans; assay: Antimicrobial activity against Cryptococcus neoformans L1 after 48 hrs by broth microdilution method; type: functional; conditions: L1, 48 h; summary of the method: as §1
[4] = system: Salmonella typhimurium; assay: Antimicrobial activity against Salmonella Typhimurium ATCC 14028 after 18 hrs by broth microdilution method; type: functional, Salmonella enterica subsp. enterica serovar Typhimurium; conditions: Salmonella enterica, ATCC 14028, 18 h
Summary of the method: (§3)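 Strains grown at 37 °C in Mueller–Hinton broth and tested in logarithmic phase. Twofold serial dilutions made in MH broth, inoculum ~2.5 × 10⁵ cells/mL, incubated overnight (18 h) at 37 °C. MIC is the lowest concentration giving complete inhibition of visible growth, following NCCLS broth microdilution guidelines.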

[5] = system: Escherichia coli; assay: Membrane permeabilizing effect in Escherichia coli ATCC 25922 assessed as propidium iodide uptake at 250 uM after 180 mins by flow cytometry; type: functional, organism-based
Summary of the method: (§4)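 Log-phase bacteria at 1 × 10⁶ cells/mL in MH broth incubated with peptoid at 37 °C for various times. Propidium iodide (final 10 µg/mL) added, 4 min at 37 °C, then flow cytometry with ≥10,000 events. Read-out is % PI-positive cells, background (no peptoid) subtracted; triplicates, mean ± SD.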

[6] = system: Cryptococcus neoformans; assay: Antimicrobial activity against Cryptococcus neoformans ATCC 90112 after 48 hrs by broth microdilution method; type: functional; conditions: ATCC 90112, 48 h; summary of the method: as §1
[7] = system: Staphylococcus aureus; assay: Membrane permeabilizing effect in Staphylococcus aureus ATCC 25923 assessed as propidium iodide uptake at 250 uM after 60 mins by flow cytometry; type: functional; summary of the method: as §4
[8] = system: Escherichia coli; assay: Antimicrobial activity against Escherichia coli ATCC 25922 after 18 hrs by broth microdilution method; type: functional; conditions: ATCC 25922, 18 h; summary of the method: as §3
[9] = system: Staphylococcus aureus; assay: Antimicrobial activity against Staphylococcus aureus ATCC 25923 after 18 hrs by broth microdilution method; type: functional; conditions: ATCC 25923, 18 h; summary of the method: as §3
[10] = system: Candida albicans; assay: Antimicrobial activity against Candida albicans L21 after 48 hrs by broth microdilution method; type: functional; conditions: L21, 48 h; summary of the method: as §1
[11] = Toxicity in human RBCs assessed as induction of hemolysis at 100 uM relative to untreated control; type: cell-based; conditions: erythrocyte
Summary of the method: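 Erythrocytes taken from fresh human blood anticoagulated with citrate-dextrose. A 0.5% (v/v) suspension in 10 mM phosphate buffer pH 7.4 with 139 mM NaCl was incubated with 100 µM cyclopeptoid for 60 min at 37 °C. Reaction stopped with cold buffer, centrifuged at 10,000g for 1 min, and the supernatant collected.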

[12] = system: Debaryomyces hansenii; assay: Antimicrobial activity against Candida famata SA550 after 48 hrs by broth microdilution method; type: functional; conditions: SA550, 48 h; summary of the method: as §1
[13] = Toxicity in human RBCs assessed as induction of hemolysis at 20 uM relative to untreated control; type: cell-based, Erythrocyte; conditions: red blood cells (RBCs)
[14] = system: Candida albicans; assay: Membrane permeabilizing effect in Candida albicans ATCC 90029 assessed as propidium iodide uptake at 100 uM after 120 to 240 mins by flow cytometry; type: functional; summary of the method: as §2
[15] = system: Candida albicans; assay: Membrane permeabilizing effect in Candida albicans ATCC 90029 assessed as propidium iodide uptake at 100 uM after 120 mins by flow cytometry; type: functional, organism-based; summary of the method: as §2

| SMILES | MIC [1] | Activity [2] | MIC [3] | MIC [4] | Activity [5] | MIC [6] | Activity [7] | MIC [8] | MIC [9] | MIC [10] | Activity [11] | MIC [12] | hemolysis at 20 µM [13] | Activity [14] | Activity [15] |
| --- | --- | --- | --- | --- | --- | --- | --- | --- | --- | --- | --- | --- | --- | --- | --- |
| NCCCCN1CC(=O)N(CCOCc2ccccc2)CC(=O)N(CCCCN)CC(=O)N(CCOCc2ccccc2)CC(=O)N(CCCCN)CC(=O)N(CCOCc2ccccc2)CC1=O.O=C(O)C(F)(F)F.O=C(O)C(F)(F)F.O=C(O)C(F)(F)F | 184 µM | inactive | 92 µM | > 766 µM | inactive | 184 µM | >40% | 383 µM | 383 µM | 184 µM |  |  |  |  |  |
| NCCCCN1CC(=O)N(CCCCN)CC(=O)N(CCCCN)CC(=O)N(CCCCN)CC(=O)N(CCCCN)CC(=O)N(CCCCN)CC1=O.O=C(O)C(F)(F)F.O=C(O)C(F)(F)F.O=C(O)C(F)(F)F.O=C(O)C(F)(F)F.O=C(O)C(F)(F)F.O=C(O)C(F)(F)F | 10 µM |  | > 1000 µM | > 1000 µM |  | > 1000 µM |  | > 1000 µM | > 1000 µM | 5 µM | Non-toxic | 5 µM |  |  |  |
| O=C1CN(CCOCc2ccccc2)C(=O)CN(CCOCc2ccccc2)C(=O)CN(CCOCc2ccccc2)C(=O)CN(CCOCc2ccccc2)C(=O)CN(CCOCc2ccccc2)C(=O)CN1CCOCc1ccccc1 | > 1000 µM |  | > 1000 µM | > 1000 µM |  | > 1000 µM |  | > 1000 µM | > 1000 µM | > 1000 µM |  |  |  |  |  |
| NCCCCN(CC(=O)N(CCOCc1ccccc1)CC(=O)N(CCOCc1ccccc1)CC(=O)N(CCCCN)CC(=O)N(CCOCc1ccccc1)CC(=O)O)C(=O)CNCCOCc1ccccc1 | 360 µM (≈ 374 µg/mL) |  | 90 µM (≈ 93.5 µg/mL) | 720 µM (≈ 748 µg/mL) |  | 180 µM (≈ 187 µg/mL) |  | 360 µM (≈ 374 µg/mL) | > 720 µM | 360 µM (≈ 374 µg/mL) |  |  |  |  |  |
| CC[C@H](C)[C@H](NC(=O)CN)C(=O)NCC(=O)N[C@@H](C)C(=O)N[C@H](C(=O)N[C@@H](CC(C)C)C(=O)N[C@@H](CCCCN)C(=O)N[C@H](C(=O)N[C@@H](CC(C)C)C(=O)N[C@H](C(=O)N[C@H](C(=O)NCC(=O)N[C@@H](CC(C)C)C(=O)N1CCC[C@H]1C(=O)N[C@@H](C)C(=O)N[C@@H](CC(C)C)C(=O)N[C@H](C(=O)N[C@@H](CO)C(=O)N[C@@H](Cc1c[nH]c2ccccc12)C(=O)N[C@H](C(=O)N[C@@H](CCCCN)C(=O)N[C@@H](CCCNC(=N)N)C(=O)N[C@@H](CCCCN)C(=O)N[C@@H](CCCNC(=N)N)C(=O)N[C@@H](CCC(N)=O)C(=O)N[C@@H](CCC(N)=O)C(N)=O)[C@@H](C)CC)[C@@H](C)CC)[C@@H](C)O)[C@@H](C)O)C(C)C)C(C)C [MELITTIN] |  |  |  |  |  |  |  |  |  |  |  |  | > 90% |  |  |
| NCCCCN1CC(=O)N(Cc2ccccc2)CC(=O)N(CCCCN)CC(=O)N(CCCCN)CC(=O)N(Cc2ccccc2)CC(=O)N(CCCCN)CC1=O.O=C(O)C(F)(F)F.O=C(O)C(F)(F)F.O=C(O)C(F)(F)F.O=C(O)C(F)(F)F (cyclo([Nlys][Nlys][Nphe][Nlys][Nlys][Nphe])) | 12 µM |  | 99 µM | > 1000 µM |  | 47 µM |  | 786 µM | > 1000 µM | 12 µM | Non-toxic | 12 µM |  | 50% | Active |
| NCCCCN1CC(=O)N(CCOCc2ccccc2)CC(=O)N(CCOCc2ccccc2)CC(=O)N(CCCCN)CC(=O)N(CCOCc2ccccc2)CC(=O)N(CCOCc2ccccc2)CC1=O | 196 µM (≈ 200 µg/mL) |  | 98 µM (≈ 100 µg/mL) | > 792 µM |  | 196 µM (≈ 200 µg/mL) |  | 392 µM (≈ 400 µg/mL) | 392 µM (≈ 400 µg/mL) | 196 µM (≈ 200 µg/mL) |  |  |  |  |  |
| NCCCCN(CC(=O)O)C(=O)CN(CCCCN)C(=O)CN(Cc1ccccc1)C(=O)CN(CCCCN)C(=O)CN(CCCCN)C(=O)CNCc1ccccc1 | > 1000 µM |  | > 1000 µM | > 1000 µM |  | > 1000 µM |  | > 1000 µM | > 1000 µM | > 1000 µM |  | > 1000 µM |  |  |  |
| NCCCCNCC(=O)N(CCCCN)CC(=O)N(CCCCN)CC(=O)N(CCCCN)CC(=O)N(CCCCN)CC(=O)N(CCCCN)CC(=O)O | > 1000 µM |  | > 1000 µM | > 1000 µM |  | > 1000 µM |  | > 1000 µM | > 1000 µM | 500 µM (≈ 394 µg/mL) |  | > 1000 µM |  |  |  |
| O=C1CN(Cc2ccccc2)C(=O)CN(Cc2ccccc2)C(=O)CN(Cc2ccccc2)C(=O)CN(Cc2ccccc2)C(=O)CN(Cc2ccccc2)C(=O)CN1Cc1ccccc1 | > 1000 µM |  | > 1000 µM | > 1000 µM |  | > 1000 µM |  | > 1000 µM | > 1000 µM | > 1000 µM |  |  |  |  |  |
| NCCCCN1CC(=O)N(Cc2ccccc2)CC(=O)N(Cc2ccccc2)CC(=O)N(CCCCN)CC(=O)N(Cc2ccccc2)CC(=O)N(Cc2ccccc2)CC1=O (cyclo([Nlys][Nphe][Nphe][Nlys][Nphe][Nphe])) | 465 µM (≈ 393 µg/mL) |  | 116 µM (≈ 98 µg/mL) | 465 µM (≈ 393 µg/mL) |  | 232 µM (≈ 196 µg/mL) |  | 465 µM (≈ 393 µg/mL) | 465 µM (≈ 393 µg/mL) | 232 µM (≈ 196 µg/mL) |  |  |  |  |  |
| NCCCCN(CC(=O)N(CC(=O)N(CC(=O)N(CCCCN)CC(=O)N(CC(=O)O)Cc1ccccc1)Cc1ccccc1)Cc1ccccc1)C(=O)CNCc1ccccc1 (H-[Nphe][Nlys][Nphe][Nphe][Nlys][Nphe]-OH) | > 1000 µM |  | 788 µM (≈ 680 µg/mL) | > 1000 µM |  | > 1000 µM |  | > 1000 µM | > 1000 µM | > 1000 µM |  |  |  |  |  |
